Measured values as given in PMC3791136 (Journal of the American Chemical Society, 2013).

System: A2780 cells
Assay: Cytotoxicity with ER stress inhibitor salubrinal
Assay type: cell-based
Settings: salubrinal 10 μM
Procedure, shortened: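 A2780 cells given the test compound alone or co-administered with salubrinal (10 μM, an ER stress inhibitor). IC50 values were compared with and without inhibitor, with cisplatin run alongside.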

## N.N.[Cl][Pt][Cl] [cisplatin]
  effect of salubrinal on toxicity: limited effect
